# Data reported in ChEMBL document CHEMBL2417369, “Synthesis and evaluation of heteroaryl substituted diazaspirocycles as scaffolds to probe the ATP-binding site of protein kinases” (Bioorg Med Chem, 2013).
# Assays:
# [1] = target: T1, Serine/threonine-protein kinase Chk1 (Homo sapiens, UniProt O14757); assay: Inhibition of CHK1 (unknown origin) by Z'-Lyte assay
# T1 sequence (O14757 whole entry): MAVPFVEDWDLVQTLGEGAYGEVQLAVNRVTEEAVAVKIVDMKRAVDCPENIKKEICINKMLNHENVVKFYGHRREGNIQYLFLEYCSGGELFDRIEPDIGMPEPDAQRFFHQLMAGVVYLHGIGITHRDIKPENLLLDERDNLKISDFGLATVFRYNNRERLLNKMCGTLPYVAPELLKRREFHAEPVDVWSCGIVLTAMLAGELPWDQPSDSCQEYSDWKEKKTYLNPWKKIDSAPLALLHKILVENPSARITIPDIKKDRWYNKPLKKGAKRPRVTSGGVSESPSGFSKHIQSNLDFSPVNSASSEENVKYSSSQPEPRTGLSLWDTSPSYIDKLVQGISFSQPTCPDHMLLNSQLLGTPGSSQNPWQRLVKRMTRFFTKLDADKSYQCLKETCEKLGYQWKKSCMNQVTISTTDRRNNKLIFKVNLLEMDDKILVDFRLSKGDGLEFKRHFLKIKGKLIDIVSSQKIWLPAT
# Summary of the method: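 CHK1 IC50 was obtained by titration in the Z'-Lyte assay format, run as an outsourced screening service.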
# [2] = target: Protein kinase C delta type (Homo sapiens) (UniProt Q05655); assay: Inhibition of PKCdelta (unknown origin) at 30 uM by microfluidic mobility shift assay relative to control
# Summary of the method: (§1)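 Single-point screen at 30 µM test compound across a 24-kinase panel in a microfluidic assay format. ATP was set near each enzyme's Km,[ATP]. […] The pan-AGC inhibitor H-89 served as an internal control on every assay plate.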
# [3] = target: T2, Protein kinase C zeta type (Homo sapiens) (UniProt Q05513); assay: Inhibition of PKCzeta (unknown origin) at 30 uM by microfluidic mobility shift assay relative to control
# T2 sequence (whole entry): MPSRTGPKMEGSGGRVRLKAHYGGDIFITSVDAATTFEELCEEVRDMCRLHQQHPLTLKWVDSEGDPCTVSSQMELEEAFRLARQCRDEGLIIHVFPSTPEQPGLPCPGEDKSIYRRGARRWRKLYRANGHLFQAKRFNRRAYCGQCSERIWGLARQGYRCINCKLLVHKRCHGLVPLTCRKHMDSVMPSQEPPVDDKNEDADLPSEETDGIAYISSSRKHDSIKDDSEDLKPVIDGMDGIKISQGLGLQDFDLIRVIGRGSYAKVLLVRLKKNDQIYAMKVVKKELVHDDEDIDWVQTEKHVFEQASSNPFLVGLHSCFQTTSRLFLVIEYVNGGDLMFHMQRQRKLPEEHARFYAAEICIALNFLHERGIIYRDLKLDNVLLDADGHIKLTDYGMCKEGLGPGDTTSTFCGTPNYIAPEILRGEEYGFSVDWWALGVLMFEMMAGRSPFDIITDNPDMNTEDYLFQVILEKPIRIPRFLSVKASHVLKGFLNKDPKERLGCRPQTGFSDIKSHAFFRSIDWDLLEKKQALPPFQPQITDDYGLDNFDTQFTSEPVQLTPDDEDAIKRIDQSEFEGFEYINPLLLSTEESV
# Summary of the method: (§2)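 Single-point screen against a 24-kinase panel in a commercial microfluidic assay format. Compounds were tested at 30 µM, with ATP at approximately the Km,[ATP] of each enzyme. H-89 was included on each assay plate as an internal control.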
# [4] = target: T3, Serine/threonine-protein kinase BRSK2 (Homo sapiens) (UniProt Q8IWQ3); assay: Inhibition of BRSK2 (unknown origin) at 30 uM by microfluidic mobility shift assay relative to control; summary of the method: as §1
# T3 sequence (whole entry): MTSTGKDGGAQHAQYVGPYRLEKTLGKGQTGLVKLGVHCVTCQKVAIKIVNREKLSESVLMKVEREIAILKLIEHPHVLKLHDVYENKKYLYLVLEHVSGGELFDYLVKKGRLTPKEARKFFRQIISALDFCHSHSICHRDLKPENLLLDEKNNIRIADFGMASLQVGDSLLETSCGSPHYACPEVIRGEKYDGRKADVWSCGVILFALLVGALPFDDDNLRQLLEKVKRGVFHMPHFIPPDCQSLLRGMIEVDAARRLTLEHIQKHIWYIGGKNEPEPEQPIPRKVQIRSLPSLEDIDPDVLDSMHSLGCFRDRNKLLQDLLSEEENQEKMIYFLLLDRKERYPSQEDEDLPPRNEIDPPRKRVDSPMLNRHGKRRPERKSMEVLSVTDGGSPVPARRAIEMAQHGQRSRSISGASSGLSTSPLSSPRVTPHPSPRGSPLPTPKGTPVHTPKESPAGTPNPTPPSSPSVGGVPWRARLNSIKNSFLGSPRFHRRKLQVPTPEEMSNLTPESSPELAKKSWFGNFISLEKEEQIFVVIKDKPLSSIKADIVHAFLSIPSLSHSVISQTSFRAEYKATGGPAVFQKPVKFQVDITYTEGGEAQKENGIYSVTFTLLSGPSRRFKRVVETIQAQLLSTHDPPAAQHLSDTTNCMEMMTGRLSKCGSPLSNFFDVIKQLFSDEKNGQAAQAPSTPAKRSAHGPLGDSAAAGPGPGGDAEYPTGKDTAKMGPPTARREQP
# [5] = target: Vascular endothelial growth factor receptor 2 (Homo sapiens) (UniProt P35968); assay: Inhibition of KDR (unknown origin) at 30 uM by microfluidic mobility shift assay relative to control; summary of the method: as §1
# [6] = target: Fibroblast growth factor receptor 2 (Homo sapiens) (UniProt P21802); assay: Inhibition of FGFR2 (unknown origin) at 30 uM by microfluidic mobility shift assay relative to control; summary of the method: as §1
# [7] = target: Protein kinase C beta type (Homo sapiens) (UniProt P05771); assay: Inhibition of PKCbeta-1 (unknown origin) at 30 uM by microfluidic mobility shift assay relative to control; summary of the method: as §1
# [8] = target: T4, Serine/threonine-protein kinase Sgk2 (Homo sapiens) (UniProt Q9HBY8); assay: Inhibition of SGK2 (unknown origin) at 30 uM by microfluidic mobility shift assay relative to control; summary of the method: as §2
# T4 sequence (whole entry): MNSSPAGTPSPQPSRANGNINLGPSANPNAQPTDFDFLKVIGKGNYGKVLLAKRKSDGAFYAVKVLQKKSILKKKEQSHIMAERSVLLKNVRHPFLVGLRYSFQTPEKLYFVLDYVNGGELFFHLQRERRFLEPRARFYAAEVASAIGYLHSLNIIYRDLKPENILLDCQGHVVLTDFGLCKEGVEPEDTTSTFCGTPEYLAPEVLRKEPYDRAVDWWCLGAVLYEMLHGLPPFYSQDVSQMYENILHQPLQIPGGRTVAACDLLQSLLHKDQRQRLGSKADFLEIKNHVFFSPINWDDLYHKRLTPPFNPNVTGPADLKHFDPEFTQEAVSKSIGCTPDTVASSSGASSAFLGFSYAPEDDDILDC
# [9] = target: Tyrosine-protein kinase BTK (Homo sapiens) (UniProt Q06187); assay: Inhibition of BTK (unknown origin) at 30 uM by microfluidic mobility shift assay relative to control; summary of the method: as §1
# [10] = target: Epidermal growth factor receptor (Homo sapiens) (UniProt P00533); assay: Inhibition of EGFR (unknown origin) at 30 uM by microfluidic mobility shift assay relative to control; summary of the method: as §1
# Epidermal growth factor receptor (Homo sapiens), sequence (P00533 whole entry): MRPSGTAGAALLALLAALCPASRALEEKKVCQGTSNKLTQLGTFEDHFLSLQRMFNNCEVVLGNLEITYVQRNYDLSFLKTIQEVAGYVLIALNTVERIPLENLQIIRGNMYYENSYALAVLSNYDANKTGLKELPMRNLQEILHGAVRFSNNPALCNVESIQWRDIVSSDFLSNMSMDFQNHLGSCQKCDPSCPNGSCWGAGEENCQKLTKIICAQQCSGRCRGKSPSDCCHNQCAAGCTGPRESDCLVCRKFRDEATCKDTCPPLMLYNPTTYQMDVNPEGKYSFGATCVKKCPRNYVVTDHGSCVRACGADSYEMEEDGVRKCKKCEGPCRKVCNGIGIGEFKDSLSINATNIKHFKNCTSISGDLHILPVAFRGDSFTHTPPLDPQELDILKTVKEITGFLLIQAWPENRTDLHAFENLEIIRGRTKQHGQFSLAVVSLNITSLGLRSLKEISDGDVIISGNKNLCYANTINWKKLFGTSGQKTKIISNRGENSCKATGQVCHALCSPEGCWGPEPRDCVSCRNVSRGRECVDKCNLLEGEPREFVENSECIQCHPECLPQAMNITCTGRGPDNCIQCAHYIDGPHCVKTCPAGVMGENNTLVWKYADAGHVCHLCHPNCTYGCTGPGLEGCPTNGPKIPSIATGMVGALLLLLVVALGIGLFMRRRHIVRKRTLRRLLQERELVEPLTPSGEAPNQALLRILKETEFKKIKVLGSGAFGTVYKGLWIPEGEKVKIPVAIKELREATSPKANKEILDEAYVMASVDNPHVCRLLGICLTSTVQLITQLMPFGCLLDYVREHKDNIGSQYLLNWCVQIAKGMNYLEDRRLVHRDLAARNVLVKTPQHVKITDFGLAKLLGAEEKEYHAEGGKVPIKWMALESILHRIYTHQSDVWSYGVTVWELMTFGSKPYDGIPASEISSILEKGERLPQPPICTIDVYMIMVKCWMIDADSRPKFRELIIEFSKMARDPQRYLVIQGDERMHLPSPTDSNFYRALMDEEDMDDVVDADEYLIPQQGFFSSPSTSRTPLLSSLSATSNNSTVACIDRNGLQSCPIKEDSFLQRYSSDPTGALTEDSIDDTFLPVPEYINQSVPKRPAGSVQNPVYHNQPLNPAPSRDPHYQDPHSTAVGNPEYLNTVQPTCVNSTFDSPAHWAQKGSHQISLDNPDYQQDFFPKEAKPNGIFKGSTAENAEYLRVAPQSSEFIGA
# Vascular endothelial growth factor receptor 2 (Homo sapiens), sequence (P35968 whole entry): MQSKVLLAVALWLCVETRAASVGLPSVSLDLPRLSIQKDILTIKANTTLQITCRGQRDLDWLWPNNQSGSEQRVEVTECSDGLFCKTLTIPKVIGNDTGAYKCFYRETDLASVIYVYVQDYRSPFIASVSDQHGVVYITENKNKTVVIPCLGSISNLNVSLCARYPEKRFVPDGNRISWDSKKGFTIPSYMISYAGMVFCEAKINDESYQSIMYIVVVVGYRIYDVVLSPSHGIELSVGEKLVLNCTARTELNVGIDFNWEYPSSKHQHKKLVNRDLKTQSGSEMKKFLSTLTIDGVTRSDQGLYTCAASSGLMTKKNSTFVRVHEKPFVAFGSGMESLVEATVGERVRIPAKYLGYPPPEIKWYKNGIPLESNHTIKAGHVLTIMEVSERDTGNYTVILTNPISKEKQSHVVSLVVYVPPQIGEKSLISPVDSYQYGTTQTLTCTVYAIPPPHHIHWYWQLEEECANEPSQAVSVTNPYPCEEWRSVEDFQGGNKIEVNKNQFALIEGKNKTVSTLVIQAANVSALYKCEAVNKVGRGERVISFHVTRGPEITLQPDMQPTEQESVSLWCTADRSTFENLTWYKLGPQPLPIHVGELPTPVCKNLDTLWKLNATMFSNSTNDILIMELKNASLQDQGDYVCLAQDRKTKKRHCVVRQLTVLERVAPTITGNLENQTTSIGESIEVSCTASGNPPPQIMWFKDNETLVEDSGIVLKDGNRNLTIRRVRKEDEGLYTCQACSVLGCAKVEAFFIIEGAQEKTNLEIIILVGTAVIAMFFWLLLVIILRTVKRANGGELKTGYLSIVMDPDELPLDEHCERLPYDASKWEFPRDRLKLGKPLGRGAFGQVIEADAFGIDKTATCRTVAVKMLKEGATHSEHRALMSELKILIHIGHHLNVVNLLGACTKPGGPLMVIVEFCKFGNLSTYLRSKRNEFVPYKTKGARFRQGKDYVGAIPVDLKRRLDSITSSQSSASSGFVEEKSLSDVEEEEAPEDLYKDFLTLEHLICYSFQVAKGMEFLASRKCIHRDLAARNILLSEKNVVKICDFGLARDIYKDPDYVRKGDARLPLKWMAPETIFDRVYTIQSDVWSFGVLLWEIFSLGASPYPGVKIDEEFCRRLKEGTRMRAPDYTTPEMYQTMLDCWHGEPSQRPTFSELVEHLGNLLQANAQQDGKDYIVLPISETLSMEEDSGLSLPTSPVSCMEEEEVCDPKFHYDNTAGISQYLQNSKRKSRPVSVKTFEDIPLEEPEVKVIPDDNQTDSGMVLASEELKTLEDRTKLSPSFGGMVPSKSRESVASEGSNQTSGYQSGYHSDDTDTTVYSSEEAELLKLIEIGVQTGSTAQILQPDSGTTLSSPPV
# Protein kinase C beta type (Homo sapiens), sequence (P05771 2-671 limits assumed): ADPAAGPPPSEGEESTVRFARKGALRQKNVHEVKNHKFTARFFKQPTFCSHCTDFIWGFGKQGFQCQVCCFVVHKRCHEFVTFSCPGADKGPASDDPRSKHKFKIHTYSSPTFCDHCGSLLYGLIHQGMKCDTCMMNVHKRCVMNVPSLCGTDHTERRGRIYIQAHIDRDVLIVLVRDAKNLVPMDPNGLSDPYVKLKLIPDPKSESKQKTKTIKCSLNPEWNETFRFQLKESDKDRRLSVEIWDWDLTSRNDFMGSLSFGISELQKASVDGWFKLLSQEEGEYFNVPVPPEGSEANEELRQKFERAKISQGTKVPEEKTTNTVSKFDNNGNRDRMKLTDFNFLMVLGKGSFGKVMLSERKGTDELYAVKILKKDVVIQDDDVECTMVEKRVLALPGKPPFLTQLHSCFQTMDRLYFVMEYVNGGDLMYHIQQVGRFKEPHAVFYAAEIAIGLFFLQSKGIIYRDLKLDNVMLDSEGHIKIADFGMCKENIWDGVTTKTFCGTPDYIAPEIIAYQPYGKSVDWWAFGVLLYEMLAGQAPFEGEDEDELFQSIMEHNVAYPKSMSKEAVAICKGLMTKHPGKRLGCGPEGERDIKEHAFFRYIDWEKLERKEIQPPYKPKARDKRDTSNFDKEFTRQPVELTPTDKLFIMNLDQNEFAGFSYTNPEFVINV
# Fibroblast growth factor receptor 2 (Homo sapiens), sequence (P21802 22-821 limits assumed): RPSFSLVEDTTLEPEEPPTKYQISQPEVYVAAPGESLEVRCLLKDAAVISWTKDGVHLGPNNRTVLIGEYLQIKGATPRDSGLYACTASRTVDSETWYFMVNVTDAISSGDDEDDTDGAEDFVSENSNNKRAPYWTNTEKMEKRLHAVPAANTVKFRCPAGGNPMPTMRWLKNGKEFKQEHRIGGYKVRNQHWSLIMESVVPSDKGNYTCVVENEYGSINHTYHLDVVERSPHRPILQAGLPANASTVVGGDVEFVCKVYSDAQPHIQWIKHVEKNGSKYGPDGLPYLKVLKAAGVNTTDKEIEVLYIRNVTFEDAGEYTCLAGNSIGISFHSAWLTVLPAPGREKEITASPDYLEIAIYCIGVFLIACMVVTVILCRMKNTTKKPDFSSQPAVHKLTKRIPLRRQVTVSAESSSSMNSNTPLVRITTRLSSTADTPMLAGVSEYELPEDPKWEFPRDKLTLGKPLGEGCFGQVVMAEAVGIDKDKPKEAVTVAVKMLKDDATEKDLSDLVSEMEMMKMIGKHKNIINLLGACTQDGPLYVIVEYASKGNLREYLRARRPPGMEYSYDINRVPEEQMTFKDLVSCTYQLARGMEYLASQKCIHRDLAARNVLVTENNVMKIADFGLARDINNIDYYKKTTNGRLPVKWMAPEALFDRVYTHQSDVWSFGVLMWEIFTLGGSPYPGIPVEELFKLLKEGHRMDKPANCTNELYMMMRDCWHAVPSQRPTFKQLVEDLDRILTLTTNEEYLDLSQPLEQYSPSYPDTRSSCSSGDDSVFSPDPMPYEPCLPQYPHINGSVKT
# Tyrosine-protein kinase BTK (Homo sapiens), sequence (Q06187 whole entry): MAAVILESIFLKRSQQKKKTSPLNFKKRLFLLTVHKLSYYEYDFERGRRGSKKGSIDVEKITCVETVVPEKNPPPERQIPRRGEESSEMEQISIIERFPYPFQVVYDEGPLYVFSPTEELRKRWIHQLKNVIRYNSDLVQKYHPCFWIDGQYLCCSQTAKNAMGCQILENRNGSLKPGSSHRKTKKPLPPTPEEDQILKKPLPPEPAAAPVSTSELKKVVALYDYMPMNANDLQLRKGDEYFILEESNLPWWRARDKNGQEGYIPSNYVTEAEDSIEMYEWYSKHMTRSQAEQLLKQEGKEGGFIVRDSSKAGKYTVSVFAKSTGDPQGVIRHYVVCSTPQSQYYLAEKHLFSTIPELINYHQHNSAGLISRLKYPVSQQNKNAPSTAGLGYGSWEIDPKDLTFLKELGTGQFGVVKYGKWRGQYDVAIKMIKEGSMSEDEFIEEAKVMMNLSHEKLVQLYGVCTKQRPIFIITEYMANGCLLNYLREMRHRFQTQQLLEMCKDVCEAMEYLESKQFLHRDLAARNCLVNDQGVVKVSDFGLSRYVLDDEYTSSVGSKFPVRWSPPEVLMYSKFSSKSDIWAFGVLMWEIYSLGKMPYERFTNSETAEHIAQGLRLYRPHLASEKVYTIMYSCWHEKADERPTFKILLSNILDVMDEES
SMILES,IC50 [1] [µM],inhibition [2] [%],inhibition [3] [%],inhibition [4] [%],inhibition [5] [%],inhibition [6] [%],inhibition [7] [%],inhibition [8] [%],inhibition [9] [%],inhibition [10] [%]
c1nc(N2CCC3(CCCCN3)CC2)c2nc[nH]c2n1,18,–,–,–,–,–,–,–,–,–
c1nc(N2CCC3(CCCNC3)CC2)c2nc[nH]c2n1,1.8,–,–,–,–,–,–,–,–,–
O=S(=O)(c1cccc2cnccc12)N1CCCC2(CCCNC2)C1 (stereo not given),12.8,–,–,–,–,–,–,–,–,–
c1ccc(C2CCNC3(CCN(c4ncnc5[nH]cnc45)CC3)C2)cc1 (racemic),–,79,0,16,35,15,65,47,0,10
c1ccc(CC2CCNC3(CCN(c4ncnc5[nH]cnc45)CC3)C2)cc1 (racemic),–,75,0,0,11,18,76,59,11,3
c1ccc(CC2CCC3(CCN(c4ncnc5[nH]cnc45)CC3)NC2)cc1 (racemic),–,27,0,1,31,20,38,17,0,8
